Measurements gathered from unrelated publications.
Each line is one published result; the experiments were not run side by side.
BRAF: Serine/threonine-protein kinase B-raf (BRAF, Homo sapiens, UniProt P15056)
BRAF V600E: Serine/threonine-protein kinase B-raf (BRAF, Homo sapiens, UniProt P15056, V600E)

Compound	target	assay	setting	remaining binding [%]
O=C(c1ccc(Nc2nccc(-c3cc4ccccc4s3)n2)cc1)N1CCC(N2CCCC2)CC1	BRAF	binding, competition with immobilised ligand	1 µM	38
c1cncc(-c2cccc(Nc3nccc(NC4CCCCC4)n3)c2)c1	BRAF V600E	binding, competition with immobilised ligand	10 µM	52
Cc1nc(Cc2cccc(C(F)(F)F)c2)sc1-c1ccc(C(N)=O)nc1	BRAF V600E	cell-free assay, competition with immobilised ligand	1 µM	100
C[C@@H](c1ccc(-n2cnc3c(N)ncnc32)cc1)N1CCc2nn(C)c(Cc3ccccc3)c2C1=O	BRAF	binding, competition with immobilised ligand	0.1 µM	100
COc1cnc(Nc2cccc(S(N)(=O)=O)c2)nc1N1CCN(c2ccccc2)CC1	BRAF V600E	binding, competition with immobilised ligand	1 µM	82
CN1CCN(c2ccc(Nc3nccc(-c4ccccc4)n3)cc2C(F)(F)F)CC1	BRAF V600E	binding	10 µM	31
CC1CCCN1c1nccc(-c2cnn3ncccc23)n1 (stereo not shown)	BRAF V600E	binding	1 µM	100
NS(=O)(=O)c1cc(NC(=O)C2(c3ccccc3Cl)CC2)ccc1Oc1cccc(Cl)c1	BRAF	cell-free assay, competition with immobilised ligand	1 µM	71
O=C(c1ccc(Nc2ncc(Cl)c(-c3cc4ccccc4s3)n2)cc1)N1CCC(N2CCCC2)CC1	BRAF V600E	binding, competition with immobilised ligand	1 µM	56
CCN1CCN(Cc2ccc(C(=O)Nc3ccc(C)c(Oc4ccc5c(c4)CC(=O)N5)c3)cc2C(F)(F)F)CC1	BRAF V600E	binding, competition with immobilised ligand	1 µM	28
Cc1cnc(Nc2ccc(C(=O)N3CCC(N4CCCC4)CC3)cc2)nc1-c1cc2ccccc2s1	BRAF V600E	binding, competition with immobilised ligand	1 µM	32
COc1ncc2cc3ccccc3nc2c1C#N	BRAF V600E	cell-free assay, competition with immobilised ligand	5 µM	100
CN(CCCC(F)(F)F)c1nccc(-c2cnn3ncccc23)n1	BRAF V600E	binding	1 µM	100
N#Cc1ccccc1CSc1nnc2c(n1)[nH]c1ccccc12	BRAF V600E	binding, competition with immobilised ligand	10 µM	100
Cc1cc(NC(=O)c2cccc(S(F)(F)(F)(F)F)c2)cc(-n2ccn3nc(-c4cccnc4)cc23)c1	BRAF V600E	cell-free assay, competition with immobilised ligand	1 µM	24.4
O=C(NCCCN1CCOCC1)c1ccc(Nc2ncc(Cl)c(-c3ccc(Cl)s3)n2)cc1	BRAF	binding, competition with immobilised ligand	1 µM	100
CC(C)(C)c1ccc(-c2nc(CBr)nn2-c2cccc(O)c2)cc1	BRAF	cell-free assay, competition with immobilised ligand	10 µM	77
CN([C@@H]1CCc2c(CC(=O)O)c3cc(S(C)(=O)=O)ccc3n2C1)S(=O)(=O)c1ccc(F)cc1	BRAF	cell-free assay, competition with immobilised ligand	1 µM	98
O=C(NCCCN1CCOCC1)c1ccc(Nc2nccc(-c3cc4ccccc4s3)n2)cc1	BRAF V600E	binding, competition with immobilised ligand	1 µM	67

Compound	target	assay	setting	remaining binding [%]
COc1cnc(Nc2cccc(S(N)(=O)=O)c2)nc1N1CCN(c2ccccc2)C(=O)C1	BRAF	binding, competition with immobilised ligand	1 µM	87
NS(=O)(=O)c1cc(NC(=O)Cc2ccccc2)ccc1Oc1cccc(Cl)c1	BRAF	cell-free assay, competition with immobilised ligand	1 µM	96
C[C@@H]1CN(c2ccc3ncc(-c4ccc5[nH]nc(C6CC6)c5c4)n3n2)C[C@H](C)O1	BRAF	binding, competition with immobilised ligand	50 nM	91
CN(C)c1nccc(-c2cnc3ncccn23)n1	BRAF	binding	1 µM	89
Nc1ncc2c(n1)-c1c([nH]c3ccc(C#CC4CC4)cc13)CCCC2	BRAF	binding, competition with immobilised ligand	1 µM	100
CNCc1ccccc1-c1csc([C@H](C)Nc2nc(C)nc3cc(OC)c(OC)cc23)c1	BRAF	cell-free assay, competition with immobilised ligand	1 µM	97
CN(C)c1nccc(-c2cnn3ncccc23)n1	BRAF V600E	binding	1 µM	69
CNC(=O)[C@@H]1CC[C@@H](n2c(-c3ccc4cnccc4c3)nc3ccc(C(=O)NCc4cccc(C(N)=O)c4)cc32)C1	BRAF V600E	binding, competition with immobilised ligand	1 µM	100
O=C(c1ccc(Nc2ncc(Cl)c(-c3ccc(Cl)s3)n2)cc1)N1CCC(N2CCCC2)CC1	BRAF	binding, competition with immobilised ligand	1 µM	65
CS(=O)(=O)N1CCCC(NC(=O)[C@H](CCC2CCCCC2)NC(=O)c2ccc(CNc3ncnc4c3nnn4-c3ccccc3)cc2)C1 (stereo partly shown)	BRAF	cell-free assay, competition with immobilised ligand	0.1 µM	81
c1cnn2ncc(-c3ccnc(N4CCC45COC5)n3)c2c1	BRAF	binding	1 µM	56
O=C(Nc1c[nH]nc1C(=O)NC1CCNCC1)c1cc(F)cc(F)c1	BRAF V600E	binding, competition with immobilised ligand	1 µM	100
F[C@@H]1CCN(c2nccc(-c3cnn4ncccc34)n2)C1	BRAF V600E	binding	1 µM	100
C=CC(=O)N1CCC(C(=O)NCC(=O)N2CCN(c3nc(-c4cnc(N)nc4C(F)F)nc(N4CCOCC4)n3)CC2)CC1	BRAF	binding, competition with immobilised ligand	1 µM	92
C[C@@H]1CCN(c2nccc(-c3cnn4ncccc34)n2)C1	BRAF	binding	1 µM	75
CCC(=N\O)/C(C)=C/c1ccc(F)cc1	BRAF V600E	cell-free assay, competition with immobilised ligand	1 µM	77
N[C@H]1CCN(c2nccc(-c3cnn4ncccc34)n2)C1	BRAF V600E	binding	1 µM	92
O=C(NCC1CCOCC1)c1n[nH]cc1NC(=O)c1c(F)cccc1F	BRAF	binding, competition with immobilised ligand	1 µM	93
